Source: ChEMBL document CHEMBL5370680, “Design and Biological Evaluation of Piperazine-Bearing Nitrobenzamide Hypoxia/GDEPT Prodrugs: The Discovery of CP-506” (ACS Med Chem Lett, 2023)

Columns and labels:
HCT-116 [1] = assay: Antiproliferative activity against human HCT-116 cells overexpressing cytochrome P450 oxidoreductase assessed as inhibition of cell growth incubated for 4 hrs under anoxic condition and measured after 5 days regrowth under aerobic condition; assay type: functional, cell-based
Outline: (§1)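 Low-density monolayer antiproliferative assay. Cells exposed to prodrug for 4 h under aerobic or anoxic conditions, then regrown aerobically for 5 days. IC50 is the concentration giving 50% growth inhibition versus untreated controls. Mean values reported, CV <20%.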

[2] = Selectivity ratio of IC50 for antiproliferative activity against wild type human HCT-116 cells to IC50 for antiproliferative activity against human HCT-116 cells expressing AKR1C3; assay type: functional; conditions: time 4 hrs
Outline: (§2)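 Ratio of mean IC50 in non-transfected wild-type cells to mean IC50 in the AKR1C3- or NfsA_Ec-transfected line. IC50 is from a 4 h prodrug exposure and 5 days' regrowth.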

HCT-116 [3] = assay: Antiproliferative activity against human HCT-116 cells expressing AKR1C3 assessed as cell growth inhibition measured after 4 hrs; assay type: functional, cell-based; conditions: HCT-116, 4 h
Outline: (§3)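 Monolayer antiproliferative assay using wild-type cells and isogenic lines transfected with AKR1C3 or E. coli NfsA. Cells exposed to prodrug for 4 h, then regrown for 5 days. IC50 is 50% growth inhibition versus untreated controls. Mean values reported, CV <20%.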

HCT-116 [4] = assay: Antiproliferative activity against human HCT-116 cells assessed as inhibition of cell growth incubated for 4 hrs under anoxic condition and measured after 5 days regrowth under aerobic condition; assay type: functional, cell-based; outline: as §1
HCT-116 [5] = assay: Antiproliferative activity against human HCT-116 cells overexpressing cytochrome P450 oxidoreductase assessed as inhibition of cell growth incubated for 4 hrs under aerobic condition and measured after 5 days regrowth under aerobic condition; assay type: functional, cell-based; outline: as §1
NCI-H1299 [6] = assay: Antiproliferative activity against wild type human NCI-H1299 cells assessed as cell growth inhibition measured after 4 hrs; assay type: functional, cell-based; conditions: NCI-H1299, 4 h; outline: as §3
[7] = Toxicity in NIH-III nude mouse xenografted with human HCT-116 cells expressing NfsA of Escherichia coli assessed as body weight loss at 1000 micromol/kg, ip BID measured on day 16; assay type: organism-based; conditions: in vivo, 384 h, dose 1000 µmol/kg, time 16 day
[8] = Octanol/water partition coefficient, log D of the compound at pH 7.4; assay type: physicochemical
Outline: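 Octanol–water partition coefficient by shake-flask method at pH 7.4.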

[9] = Selectivity ratio of IC50 for antiproliferative activity against wild type human NCI-H1299 cells to IC50 for antiproliferative activity against human NCI-H1299 cells expressing AKR1C3; assay type: functional; conditions: time 4 hrs; outline: as §2
[10] = Toxicity in NIH-III nude mouse xenografted with human HCT-116 cells expressing NfsA of Escherichia coli assessed as body weight loss at 1000 micromol/kg, ip BID; assay type: organism-based; conditions: in vivo, at 1000 µmol/kg
HCT-116 [11] = assay: Antiproliferative activity against human HCT-116 cells in three-dimensional cell culture multicellular layers assessed as log cell killing under aerobic condition at 100 uM; assay type: functional
Outline: (§4)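 HCT116 three-dimensional multicellular layers exposed to 100 μM prodrug under aerobic or anoxic conditions. Clonogenic survivors per MCL counted. Log cell kill = log CS(control) − log CS(treated). Mean of ≥3 independent experiments.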

HCT-116 [12] = assay: Antiproliferative activity against human HCT-116 cells in three-dimensional cell culture multicellular layers assessed as log cell killing under anoxic condition at 100 uM; assay type: functional; outline: as §4
[13] = Selectivity ratio of IC50 for antiproliferative activity against wild type human HCT-116 cells to IC50 for antiproliferative activity against human HCT-116 cells expressing NfsA of Escherichia coli; assay type: functional; conditions: time 4 hrs; outline: as §2
[14] = Selectivity ratio of IC50 for antiproliferative activity against human HCT-116 cells assessed as inhibition of cell growth under aerobic condition to IC50 for antiproliferative activity against human HCT-116 cells assessed as inhibition of cell growth under anoxic condition; assay type: functional
Outline: (§5)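 Hypoxic cytotoxicity ratio is aerobic IC50 divided by anoxic IC50. Each IC50 comes from a 4 h drug exposure under aerobic or anoxic conditions, followed by 5 days' aerobic regrowth, relative to untreated controls.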

HCT-116 [15] = assay: Antiproliferative activity against human HCT-116 cells expressing NfsA of Escherichia coli assessed as cell growth inhibition measured after 4 hrs; assay type: functional; conditions: HCT-116, 4 h; outline: as §3
[16] = Selectivity ratio of IC50 for antiproliferative activity against human HCT-116 cells overexpressing cytochrome P450 oxidoreductase assessed as inhibition of cell growth under aerobic condition to IC50 for antiproliferative activity against human HCT-116 cells overexpressing cytochrome P450 oxidoreductase assessed as inhibition of cell growth under anoxic condition; assay type: functional; outline: as §5
HCT-116 [17] = assay: Antiproliferative activity against human HCT-116 cells assessed as inhibition of cell growth incubated for 4 hrs under aerobic condition and measured after 5 days regrowth under aerobic condition; assay type: functional, cell-based; outline: as §1
[18] = Selectivity ratio of IC50 for antiproliferative activity against wild type human NCI-H1299 cells to IC50 for antiproliferative activity against human NCI-H1299 cells expressing NfsA of Escherichia coli; assay type: functional; conditions: time 4 hrs; outline: as §2
NCI-H1299 [19] = assay: Antiproliferative activity against human NCI-H1299 cells expressing NfsA of Escherichia coli assessed as cell growth inhibition measured after 4 hrs; assay type: functional; conditions: NCI-H1299, 4 h; outline: as §3
HCT-116 [20] = assay: Antiproliferative activity against human HCT-116 cells in three-dimensional cell culture multicellular layer expressing NfsA of Escherichia coli assessed as fold change in plating efficiency at 10 uM; assay type: functional
Outline: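 Mixed MCLs of wild-type HCT116 with 3% NfsA_Ec-expressing cells, against 100% wild-type MCLs, exposed to 10 μM prodrug. Clonogenic plating efficiency measured. Fold change is the plating-efficiency ratio between wild-type and transfected MCLs. ≥3 independent experiments.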

NCI-H1299 [21] = assay: Antiproliferative activity against human NCI-H1299 cells expressing AKR1C3 assessed as cell growth inhibition measured after 4 hrs; assay type: functional, cell-based; conditions: NCI-H1299, 4 h; outline: as §3
SiHa [22] = assay: Antiproliferative activity against human SiHa cells assessed as inhibition of cell growth incubated for 4 hrs under anoxic condition and measured after 5 days regrowth under aerobic condition; assay type: functional, cell-based; outline: as §1
HCT-116 [23] = assay: Antiproliferative activity against human HCT-116 cells in three-dimensional cell culture multicellular layer expressing AKR1C3 assessed as fold change in plating efficiency at 10 uM; assay type: functional
Outline: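 100% AKR1C3-expressing HCT116 MCLs, against wild-type HCT116 MCLs, exposed to 10 μM prodrug. Clonogenic plating efficiency measured. Fold change is the plating-efficiency ratio between wild-type and transfected MCLs. ≥3 independent experiments.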

HCT-116 [24] = assay: Antiproliferative activity against wild type human HCT-116 cells assessed as cell growth inhibition measured after 4 hrs; assay type: functional, cell-based; conditions: HCT-116, 4 h; outline: as §3
[25] = Selectivity ratio of IC50 for antiproliferative activity against human SiHa cells assessed as inhibition of cell growth under aerobic condition to IC50 for antiproliferative activity against human SiHa cells assessed as inhibition of cell growth under anoxic condition; assay type: functional; outline: as §5
[26] = Toxicity in NIH-III nude mouse xenografted with human HCT-116 cells expressing NfsA of Escherichia coli assessed as body weight loss at 1000 micromol/kg, ip BID measured on day 6; assay type: organism-based; conditions: in vivo, 144 h, at 1000 µmol/kg, time 6 day
SiHa [27] = assay: Antiproliferative activity against human SiHa cells assessed as inhibition of cell growth incubated for 4 hrs under aerobic condition and measured after 5 days regrowth under aerobic condition; assay type: functional, cell-based; outline: as §1
[28] = Metabolic stability in mouse liver microsome assessed as half life in presence of NADPH by LC-MS/MS analysis; assay type: ADME; conditions: liver microsomes
Outline: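 Male mouse hepatic microsomes incubated with prodrug for 30 min, with or without NADPH cofactor. Percentage of parent compound remaining tracked from triplicate incubations. Half-life estimated from this loss.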

SMILES | IC50 (HCT-116 [1]) [µM] | Ratio IC50 [2] | IC50 (HCT-116 [3]) [µM] | IC50 (HCT-116 [4]) [µM] | IC50 (HCT-116 [5]) [µM] | IC50 (NCI-H1299 [6]) [µM] | Activity [7] | logD [8] | Ratio IC50 [9] | Activity [10] [%] | LCK (HCT-116 [11]) | LCK (HCT-116 [12]) | Ratio IC50 [13] | Ratio IC50 [14] | IC50 (HCT-116 [15]) [µM] | Ratio IC50 [16] | IC50 (HCT-116 [17]) [µM] | Ratio IC50 [18] | IC50 (NCI-H1299 [19]) [µM] | fold change (FC) (HCT-116 [20]) | other results
CCN1CCN(C(=O)c2cc(N(CCBr)CCBr)c(S(=O)(=O)CC)cc2[N+](=O)[O-])CC1 | 2.8 | 1.5 | 62 | 27 | 60 | 67 | Non-Toxic | 2.1 | 1.2 | < 10 | 2.3 | 0.016 | 511 | 5.3 | 0.186 | 21 | 142 | 121 | 0.552 | 5178 | IC50 (NCI-H1299 [21]): 54 µM; IC50 (SiHa [22]): 23 µM; fold change (FC) (HCT-116 [23]): 0.9; IC50 (HCT-116 [24]): 95 µM; Ratio IC50 [25]: 11; Activity [26]: <= 7%; IC50 (SiHa [27]): 253 µM
CCN1CCN(C(=O)c2cc(N(CCBr)CCBr)c(S(C)(=O)=O)cc2[N+](=O)[O-])CC1 | 0.66 | 1.6 | 49 | 21 | 54 | 71 | Non-Toxic | 1.7 | 1 | < 10 | 2.3 | 0.016 | 740 | 6.9 | 0.104 | 82 | 145 | 406 | 0.175 | 825 | half-life [28]: 6.05 min; IC50 (NCI-H1299 [21]): 71 µM; IC50 (SiHa [22]): 10 µM; fold change (FC) (HCT-116 [23]): 1.2; IC50 (HCT-116 [24]): 77 µM; Ratio IC50 [25]: 16; Activity [26]: <= 7%; IC50 (SiHa [27]): 164 µM
